What was measured:
[1] = tested on: A549; assay: Cytotoxicity against human A549 cells after 96 hrs by trypan blue exclusion assay; type: functional, cell-based; conditions: A549, 96 h
How it was run: (§1)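 Cells grown in DMEM or RPMI with 10% FBS and penicillin-streptomycin, seeded at 1.0 × 10⁵ cells/mL/well in 6-well dishes. Compound added at a range of concentrations 24 h after seeding. Viable cells counted by trypan blue exclusion from duplicate wells after 96 h of exposure; dose-response end point.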

[2] = tested on: NCI-H157; assay: Cytotoxicity against human NCI-H157 cells after 96 hrs by trypan blue exclusion assay; type: functional, cell-based; conditions: NCI-H157, 96 h; how it was run: as §1
[3] = tested on: DU-145; assay: Cytotoxicity against human DU145 cells after 96 hrs by trypan blue exclusion assay; type: functional, cell-based; conditions: du-145; how it was run: as §1
[4] = tested on: MCF7; assay: Cytotoxicity against human MCF7 cells after 96 hrs by trypan blue exclusion assay; type: functional, cell-based; conditions: MCF7, 96 h; how it was run: as §1
[5] = Cytotoxicity against human […] cells after 96 hrs by trypan blue exclusion assay; type: functional, cell-based
How it was run: (§2)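 Cells grown in DMEM or RPMI with 10% FBS and 1 unit/mL penicillin-streptomycin, seeded at 1.0 × 10⁵ cells/mL/well in 6-well dishes; compound added 24 h later at various concentrations. After 96 h of treatment, viable cells counted by trypan blue exclusion in duplicate wells; dose-response end point.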

[6] = tested on: RPMI-7951; assay: Cytotoxicity against human RPMI7951 cells after 96 hrs by trypan blue exclusion assay; type: functional, cell-based; conditions: RPMI-7951, 96 h; how it was run: as §2
[7] = tested on: BT-474; assay: Cytotoxicity against human BT474 cells after 96 hrs by trypan blue exclusion assay; type: functional, cell-based; conditions: BT-474, 96 h; how it was run: as §1
[8] = tested on: CCRF-CEM; assay: Cytotoxicity against human CEM cells assessed as cell viability after 96 hrs by trypan blue exclusion; type: functional, cell-based; how it was run: as §1
[9] = tested on: Daudi; assay: Cytotoxicity against human Daudi cells after 96 hrs by trypan blue exclusion assay; type: functional, cell-based; how it was run: as §1
[10] = tested on: Mus musculus; assay: Toxicity against NCR-nu/nu, Taconic mouse xenografted with human BT20 cells assessed as decrease in body weight at 200 mg/kg, ip administered every other day for 22 days; type: organism-based, BT-20; design: dose 200 mg/kg, route intraperitoneal; scale not given: the % may be the effect or the level left; conditions: in vivo, 528 h
How it was run: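 Female athymic nude mice bearing subcutaneous BT20 hind-leg xenografts (0.5–1.0 × 10⁷ cells) grouped about 14 days later at ~70 mm³ (N=9). Dosed 200 mg/kg in PBS or PBS alone, Q2D × 20; methods state tail-vein IV, legend states IP. Body weight recorded at each tumor measurement, three times weekly; observed for toxicity signs; mean ± SEM.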

[11] = tested on: U-937; assay: Cytotoxicity against human U937 cells after 96 hrs by trypan blue exclusion assay; type: functional, cell-based; conditions: U-937, 96 h; how it was run: as §2
[12] = tested on: HCT-116; assay: Cytotoxicity against human HCT116 cells after 96 hrs by trypan blue exclusion assay; type: functional, cell-based; conditions: HCT-116, 96 h; how it was run: as §1
[13] = Cytotoxicity against multidrug-resistant human 2008/17/4 cells assessed as cell viability after 96 hrs by trypan blue exclusion; type: functional, cell-based; how it was run: as §2
[14] = Cytotoxicity against human Z138C cells after 96 hrs by trypan blue exclusion assay; type: functional, cell-based; how it was run: as §2
[15] = Cytotoxicity against human WM239A cells after 96 hrs by trypan blue exclusion assay; type: functional, cell-based; how it was run: as §2
[16] = tested on: AGS; assay: Cytotoxicity against human AGS cells after 96 hrs by trypan blue exclusion assay; type: functional, cell-based; how it was run: as §1
[17] = Cytotoxicity against human 451LU cells after 96 hrs by trypan blue exclusion assay; type: functional, cell-based; how it was run: as §1
[18] = tested on: HeLa; assay: Cytotoxicity against human HeLa cells after 96 hrs by trypan blue exclusion assay; type: functional, cell-based; how it was run: as §1
[19] = tested on: Raji; assay: Cytotoxicity against human Raji cells after 96 hrs by trypan blue exclusion assay; type: functional, cell-based; how it was run: as §2
[20] = tested on: PC-3; assay: Cytotoxicity against human PC3 cells after 96 hrs by trypan blue exclusion assay; type: functional, cell-based; conditions: PC-3, 96 h; how it was run: as §1
[21] = Cytotoxicity against human U87 cells after 96 hrs by trypan blue exclusion assay; type: functional, cell-based, U-87MG ATCC; conditions: U-87 MG; how it was run: as §2
[22] = tested on: CEM/C2; assay: Cytotoxicity against multidrug-resistant human CEM/C2 cells assessed as cell viability after 96 hrs by trypan blue exclusion; type: functional, cell-based; conditions: CEM/C2, 96 h; how it was run: as §2
[23] = tested on: HFL1; assay: Induction of apoptosis in human HFL1 cells assessed as PARP1 cleavage at 0.25 to 5 uM after 48 hrs by Western blot analysis; type: cell-based; conditions: hfl1, 48 h
How it was run: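 DU145 or HFL-1 cells plated at 3.0 × 10⁶ per […], treated 24 h later with DMSO or compound for 48 h. Frozen pellets lysed in 1% NP40/PBS with protease inhibitors. Equal protein run on 10% SDS-PAGE, transferred to nitrocellulose, probed with anti-PARP antibody, ECL detection.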

[24] = tested on: MDA-MB-231; assay: Cytotoxicity against human MDA-MB-231 cells after 96 hrs by trypan blue exclusion assay; type: functional, cell-based; conditions: MDA-MB-231, 96 h; how it was run: as §1
[25] = tested on: SK-BR-3; assay: Cytotoxicity against human SKBR3 cells after 96 hrs by trypan blue exclusion assay; type: functional, cell-based; conditions: SK-BR-3, 96 h; how it was run: as §2
[26] = Cytotoxicity against human NAMALWA cells after 96 hrs by trypan blue exclusion assay; type: functional, cell-based; conditions: NAMALVA; how it was run: as §1
[27] = Cytotoxicity against human WM1341D cells after 96 hrs by trypan blue exclusion assay; type: functional, cell-based; how it was run: as §2
[28] = tested on: HCT-15; assay: Cytotoxicity against human HCT15 cells after 96 hrs by trypan blue exclusion assay; type: functional, cell-based; conditions: HCT-15, 96 h; how it was run: as §1
[29] = tested on: BXPC-3; assay: Cytotoxicity against human BxPC3 cells after 96 hrs by trypan blue exclusion assay; type: functional, cell-based; conditions: BXPC-3, 96 h; how it was run: as §1
[30] = tested on: MIA PaCa-2; assay: Cytotoxicity against human MIAPaCa2 cells after 96 hrs by trypan blue exclusion assay; type: functional, cell-based; conditions: MIA PaCa-2, 96 h; how it was run: as §1
[31] = tested on: DLD-1; assay: Cytotoxicity against human DLD1 cells after 96 hrs by trypan blue exclusion assay; type: functional, cell-based; conditions: DLD-1, 96 h; how it was run: as §1

COc1cc(OC)c(/C=C/S(=O)(=O)Cc2ccc(OC)c(NCC(=O)[O-])c2)c(OC)c1.[Na+] [RIGOSERTIB SODIUM]
IC50 [1]: 90 nM
IC50 [2]: 80 nM
IC50 [3]: 100 nM
IC50 [4]: 75 nM
IC50 [5]: 10 nM
IC50 [6]: 25 nM
IC50 [7]: 50 nM
IC50 [8]: 100 nM
IC50 [9]: 150 nM
Activity [10]: < 10%
IC50 [11]: 10 nM
IC50 [12]: 75 nM
IC50 [13]: 100 nM
IC50 [14]: 75 nM
IC50 [15]: 75 nM
IC50 [16]: 80 nM
IC50 [17]: 25 nM
IC50 [18]: 100 nM
IC50 [19]: 75 nM
IC50 [20]: 150 nM
IC50 [21]: 80 nM
IC50 [22]: 50 nM
Activity [23]: Non-toxic
IC50 [24]: 25 nM
IC50 [25]: 75 nM
IC50 [26]: 75 nM
IC50 [27]: 100 nM
IC50 [28]: 90 nM
IC50 [29]: 75 nM
IC50 [30]: 50 nM
IC50 [31]: 150 nM
